Screening results deposited in PubChem BioAssay by The Scripps Research Institute Molecular Screening Center.
CHRM4 agonist – agonists of human muscarinic M4 receptor (CHRM4). P08173. CHO-K1 hM4/Gqi5, Fluo-8 calcium fluorescence; vehicle 0%, full acetylcholine response 100%. activation, % at 3 µM. 360,000 tested, 0.14% active. AID 624127;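 active means activation above the run mean over all test wells plus 3 SD, cut at about 32% in these data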;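 further: peak over basal fluorescence ratio per well then scaled between controls; 0% = DMSO wells and 100% = acetylcholine at EC100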
CHRM4 antagonist – CHRM4 antagonism in calcium assay. 360,000 tested, 0.73% active. CHO-hM4 cells, ACh EC80, Fluo-8 calcium fluorescence. P08173. inhibition, % at 3 µM;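 active means inhibition above its plate's cutoff, the mean inhibition of sample wells plus 3 SD, cut at about 27% in these data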;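 further: 0% = acetylcholine EC80 with DMSO and 100% = DMSO without agonist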
M5 antag – antagonists of human muscarinic M5 receptor (CHRM5). CHO-hM5 cells, Fluo-8 calcium fluorescence, ACh EC80. inhibition, % at 3 µM. 360,000 tested, 0.59% active;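 active means inhibition above a per-plate cutoff, the mean of that plate's test compounds plus 3 SD, cut at about 27% in these data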;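 further: 0% = acetylcholine EC80 with DMSO and 100% = DMSO without agonist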
Target sequence (P08912 whole entry, looked up): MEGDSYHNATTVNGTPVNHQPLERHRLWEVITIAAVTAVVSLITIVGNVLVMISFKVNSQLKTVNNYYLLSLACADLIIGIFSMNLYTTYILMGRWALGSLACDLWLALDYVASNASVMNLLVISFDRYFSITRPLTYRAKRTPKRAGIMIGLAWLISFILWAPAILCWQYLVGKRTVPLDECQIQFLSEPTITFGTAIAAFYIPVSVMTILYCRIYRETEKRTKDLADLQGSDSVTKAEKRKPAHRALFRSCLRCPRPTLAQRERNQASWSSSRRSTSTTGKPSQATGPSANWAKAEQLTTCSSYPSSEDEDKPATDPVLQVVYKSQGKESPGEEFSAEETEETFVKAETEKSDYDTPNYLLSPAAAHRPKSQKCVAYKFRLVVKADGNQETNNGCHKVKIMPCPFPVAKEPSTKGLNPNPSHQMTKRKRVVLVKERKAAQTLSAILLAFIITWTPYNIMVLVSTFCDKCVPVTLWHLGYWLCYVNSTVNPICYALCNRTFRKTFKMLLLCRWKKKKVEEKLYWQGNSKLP
M4 PAM – CHRM4 positive allosteric modulation; CHO-K1 hM4/Gqi5, Fluo-8 calcium fluorescence, ACh EC20; 0% = ACh EC20, 100% = maximal ACh; P08173; 360,000 tested, 0.4% active; activation, % at 3 µM;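 active means activation above its plate's cutoff, the mean activation of sample wells plus 3 SD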
M5 PAM – positive allosteric modulators of human muscarinic M5 receptor; 360,000 tested, 0.3% active; CHO-K1 hM5, Fluo-8 calcium, ACh EC20 PAM; 0% = ACh EC20, 100% = ACh EC100; AID 624038; activation, % at 3 µM;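 active means activation above the run cutoff, the mean activation of all test compounds plus 3 SD, cut at about 18% in these data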
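Measured by: Fluo-8 calcium fluorescence; material: human M5 receptor in CHO-K1 cells; schedule: Post-acetylcholine fluorescence recording 140 s; benchmarks: low control EC20 acetylcholine (0%), high control EC100 acetylcholine (100%); read-out: Max/basal fluorescence ratio as % of EC20–EC100 ACh window; compound: single dose, 3 µM nominal final test concentration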
CHRM5 agonist – CHRM5 agonism in calcium assay; P08912; CHO-K1 hM5 cells, Fluo-8 calcium fluorescence; 0% DMSO wells, 100% maximal acetylcholine response; activation, % at 3 µM; 360,000 tested, 0.19% active;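 active means activation above the run's mean over test compounds plus 3 SD, cut at about 23% in these data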;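 further: signal is peak over basal fluorescence ratio across the kinetic read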
* = called active by the depositor; ! = a repeat was not active. An excerpt weighted towards active compounds, which were near 1.8% of everything screened.

SMILES	CHRM4 agonist	CHRM4 antagonist	M5 antag	M4 PAM	M5 PAM	CHRM5 agonist
Cc1ccc(S(=O)(=O)N2CCCCC2)c(C)c1NS(C)(=O)=O	2	2	9	4	3	-3
Cn1c(-c2ccc3c(c2)OCO3)cnc1NCc1ccc(Cl)cc1	1	14	3	-28	-10	-7
CC(C)C(O)(CC#CCN1CCCC1)c1ccccc1 (configuration not stated)	1	49*	42*	-26	-35	-18
COC(=O)c1cc(NC(=O)Nc2ccccc2)ccc1Cl	25	-2	31*	-21	-19	8
CC(O)(c1cccnc1)c1nc(-c2cccc(C#N)c2)cs1 (configuration not stated)	5	-17	-8	19*	-6	3
Cc1ccc(NC(=O)CSc2nc3sc(C)cc3c(=O)n2C)cc1	2	-16	5	0	-3	-2
O=C(NCc1ccc(F)cc1)c1cc(C2CCCN(C(=O)c3ccc4c(c3)CCO4)C2)on1 (configuration not stated)	5	-12	1	5	-1	5
COc1cccc(NC(=O)Nc2ccc(C)c(Cl)c2)c1	13	3	33*	-10	-20	4
COc1cc2cc(C(c3nnnn3C3CCCCC3)N(C)C3CCCCC3)c(=O)[nH]c2cc1OC (configuration not stated)	-2	30*	-2	-12	-6	0
CCN(CC)CC#CCC(O)(c1ccccc1)C1CCCC1 (configuration not stated)	1	95*	95*	-21	-23	-6
O=C(COC(=O)C1CC2C=CC1C2)Nc1cccc(S(=O)(=O)N2CCCCC2)c1 (configuration not stated)	17	3	13	-15	-16	5
CN(Cc1ccccc1)C(=O)c1csc([C@@H]2C[C@H](O)[C@@H](CO)O2)n1	1	-4	10	2	0	0
CNC[C@H](Cc1ccccc1)NC[C@@H](Cc1cccc2ccccc12)NCCc1ccc(C)cc1	24	38*	2	-1	-10	-2
COc1ccc(S(=O)(=O)N2CCC(C(=O)NCCc3ccccc3)CC2)cc1OC	3	-7	-1	2	4	1
CCn1ncc(Br)c1C(=O)Nc1c(C)nn(Cc2c(F)c(F)c(F)c(F)c2F)c1C	11	-11	5	-7	-7	2
COc1cccc(NC(=O)COC(=O)c2c3c(nc4ccccc24)CCC(C)C3)c1 (configuration not stated)	6	41*	26	-12	-22	-4
Cn1cc(CN2CCCC(CO)(Cc3ccccc3)C2)cn1 (configuration not stated)	0	-2	-5	-7	-7	-3
Nc1[nH]n2c(=O)cc(-c3ccccc3)nc2c1N=Nc1ccc(S(N)(=O)=O)cc1	1	-2	13	18	19*	10
CC(=O)c1sc2nc(-c3ccc(C)cc3)c3c(c2c1N)CCCC3	-1	-3	4	-12	-2	-2
CCOc1ncccc1C(=O)Nc1cc(S(=O)(=O)N2CCOCC2)ccc1N1CCCC1	14	-1	16	-9	-8	-3
Cc1cc2ccccc2n1CCNCc1c(C(=O)N2CCOCC2)nc2ccccn12	30	25	75*	-17	-6	245*
CCC1CN2CCc3cc(OC)c(OC)cc3C2CC1CC1c2cc(OC)c(OC)cc2CCN1C(=O)C(Cc1c[nH]c2ccccc12)NC(=O)OC(C)(C)C (configuration not stated)	10	-3	27*	-7	-25	-1
CC1(c2ccc3ccccc3c2)CCC(=O)O1 (configuration not stated)	0	-3	4	4	-9	-1
Cc1cc(SCC(=O)O)nc2ccccc12	1	-8	-12	14	18*!	3
COc1cc(C(=O)NNC(=O)c2cccn2C)cc(OC)c1OC	1	10	-1	-4	1	3
SMILES	CHRM4 agonist	CHRM4 antagonist	M5 antag	M4 PAM	M5 PAM	CHRM5 agonist
Cc1ccc(S(=O)(=O)NC(=O)Cn2nnc(-c3ccccc3)c2COc2ccc3ccccc3c2)cc1	-1	-17	-5	4	4	0
Cc1ccc(C)c(N2CCN(C(=O)C(Cc3ccccc3)n3cccc3)CC2)c1 (configuration not stated)	2	-3	2	-12	-24	42*
CCCCNC(=O)CSc1ccc(S(=O)(=O)N2CCOCC2)cn1	0	9	20	-6	-10	0
COCCn1c(SCC(=O)Nc2ccc(NC(=O)c3ccco3)c(OC)c2)nc2ccccc2c1=O	1	-15	5	20*	-15	1
O=C(Nc1ccc(-c2nc3ccc(NC(=O)c4cccs4)cc3[nH]2)cc1)c1cccs1	5	46*	27*	-22	-14	0
COc1ccc(N(CC(=O)NCCSCc2ccccc2C)S(=O)(=O)c2ccccc2)cc1	7	9	6	-14	-9	-2
CCOc1ccc(Br)cc1CNc1ccc2c(c1)OCCO2	-2	-7	3	-1	-1	-3
Cc1ccc(/C=C/C(=O)Nc2ccc(S(=O)(=O)Nc3ncccn3)cc2)cc1	2	-6	-14	6	26*	6
Cc1cc(Cl)ccc1NC(=S)NCc1ccc(S(N)(=O)=O)cc1	1	6	1	-5	-2	-3
O=C1CC(=C(c2ccccc2)c2ccccc2)C(=O)N1CCN1CCN(c2cccc(Cl)c2)CC1	1	17	-2	9	-1	-1
CC(=O)Nc1ccc(Sc2ncccc2C(=O)Nc2ccc(OC(F)(F)F)cc2)cn1	142*	73*	57*	-40	-17	76*
CC(=O)N1CCCc2cc(S(=O)(=O)N3CCCC(C(=O)N4CCN(c5cc(C)ccc5C)CC4)C3)ccc21 (configuration not stated)	37*	-14	21	-27	-18	2
O=C(CSc1n[nH]c(=O)n1-c1cccnc1)N1CCOCC1	1	0	-12	3	20*	10
COc1ccc(CCN2CC(C(=O)N(C)C3CCOCC3)CCC2=O)cc1 (configuration not stated)	0	6	15	1	-7	-2
O=C(c1noc2c1CCCC2)N1CCN(c2ccc(F)cc2)CC1	3	29*	-1	3	3	2
CC(=O)c1cccc(NC(=O)c2cc(-c3cccs3)on2)c1	1	-25	-7	16*	2	-2
COc1ccc(NC(=O)C2(N(C(=O)Cn3nnnc3N)c3ccc(OC)cc3)CCCCC2)cc1	3	-20	-6	5	3	-3
